This is an account of results in ChEMBL document CHEMBL3108780, “Synthesis, characterization, cytotoxicity and antibacterial activity of an anthracenyl-linked bis(pyrazolyl)methane ligand and its zinc(II) complexes” (Eur J Med Chem, 2014).

As usually defined, the MIC50 is an inhibitory concentration at the 50% level, which refers to growth in some studies and to a panel of isolates in others. The IC50 is the concentration at which inhibition is half-maximal. Low values mean greater potency, high ones weaker potency.

In one experiment the test system is Escherichia coli. The experiment in a line: Antibacterial activity against Escherichia coli ATCC 35218 after 24 hrs by MTT assay. It is filed as functional. As to conditions: ATCC 35218, 24 h. In a few lines: (§1)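 Broth microdilution per CLSI; compounds dissolved in DMSO (stock […]) and serially diluted in sterilized liquid medium (50% v/v DMSO in PBS). Inoculum about 10^5 cfu/mL, incubated 37 °C for 24 h. Growth read colorimetrically with MTT dye, OD at 550 nm; MIC50 determined.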
In general terms: Formazan colour is commonly taken as a measure of viable cells.

Another experiment concerns Pseudomonas putida. The experiment in a line: Antibacterial activity against Pseudomonas putida ATCC 49128 after 24 hrs by MTT assay. It is filed as functional. As to conditions: ATCC 49128, 24 h. In a few lines: as §1
The test system of the next experiment is Staphylococcus aureus. The experiment in a line: Antibacterial activity against Staphylococcus aureus ATCC 25923 after 24 hrs by MTT assay. Type of experiment: functional. As to conditions: ATCC 25923, 24 h. The gist of the method:
as §1

Another experiment has as its system Bacillus spizizenii. The experiment in a line: Antibacterial activity against Bacillus subtilis ATCC 6633 after 24 hrs by MTT assay. Type of experiment: functional. As to conditions: ATCC 6633, 24 h. The gist of the method: as §1
The subject of another experiment is MDA-MB-435. Nature of the experiment: Cytotoxicity against human MDA-MB-435 cells after 48 hrs by MTT assay. Type of experiment: functional, cell-based. As to conditions: MDA-MB-435, 48 h. The gist of the method: (§2)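 Cells seeded at 2 × 10^4 cells/mL, preincubated 24 h at 37 °C, 5% CO2. Compounds from DMSO mother solutions diluted in complete medium (DMSO ≤0.1%), added at pre-set concentrations with 5-fluorouracil and cisplatin as references. 48 h exposure, then MTT (2.5 mg/mL in PBS) 4 h, SDS/isobutanol/HCl solubilisation overnight, OD 570 nm. Triplicate wells, assays repeated ≥3 times; IC50.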

The subject of a further experiment is A549. The experiment in a line: Cytotoxicity against human A549 cells after 48 hrs by MTT assay. It is filed as functional, cell-based. As to conditions: A549, 48 h. The gist of the method: as §2
The subject of a further experiment is Huh-7. The experiment in a line: Cytotoxicity against human HuH7 cells after 48 hrs by MTT assay. It is filed as functional, cell-based. As to conditions: Huh-7, 48 h. The gist of the method: as §2

≈ marks a conversion by molar mass, not a printed value.

Regarding `O=C(N[C@H](CO)[C@H](O)c1ccc([N+](=O)[O-])cc1)C(Cl)Cl` [CHLORAMPHENICOL], the MIC50 in the experiment on Escherichia coli was determined as 3.04 mg/L (≈ 9.41 µM); in the experiment with Pseudomonas putida, 0.182 mg/L (≈ 0.563 µM); against Staphylococcus aureus it was 0.499 mg/L (≈ 1.54 µM); against Bacillus spizizenii, 1.25 mg/L (≈ 3.88 µM).
Turning to `c1ccc2c(C(n3cccn3)n3cccn3)c3ccccc3cc2c1`, the MIC50 with Escherichia coli turned out to be 4.8 mg/L (≈ 14.8 µM); against Pseudomonas putida, 1.54 mg/L (≈ 4.76 µM); in the experiment on Staphylococcus aureus it was 2.13 mg/L (≈ 6.57 µM); with Bacillus spizizenii, 3.26 mg/L (≈ 10 µM). In addition, the results for the IC50 in the experiment on MDA-MB-435, in the experiment on A549 and in the experiment with Huh-7 were 23.8 mg/L (≈ 73.3 µM), 9.77 mg/L (≈ 30.1 µM) and 28 mg/L (≈ 86.2 µM), respectively.
As for `O=c1[nH]cc(F)c(=O)[nH]1` [FLUOROURACIL], the IC50 was 25.6 mg/L (≈ 197 µM) with MDA-MB-435, 24.9 mg/L (≈ 191 µM) in the experiment with A549 and 20 mg/L (≈ 154 µM) with Huh-7.
